Source: ChEMBL document CHEMBL2396611, “Synthesis and mechanism of hypoglycemic activity of benzothiazole derivatives” (J Med Chem, 2013)
The source made the active and inactive calls. No cut-off for these calls is given here.

Assays:
L6 [1] = assay: Activation of AMPKalpha in rat L6 cells assessed as phosphorylation at Thr172 at 100 uM up to 5 hrs by Western blot analysis; type: cell-based
How it was run: (§1)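 L6 myotubes exposed for the indicated times to test compound (100 μM in the first series; 50–150 μM in the second) or 4 mM AICAR. Whole-cell lysates immunoblotted for pThr172-AMPKα, AMPKα and α-tubulin; band densities from three independent experiments vs respective controls.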

[2] = target: 5'-AMP-activated protein kinase catalytic subunit alpha-2 (Rattus norvegicus) (UniProt Q09137); assay: Activation of AMPK in rat L6 cells assessed as increase of [3H]dGlc uptake at 10 to 200 uM; type: cell-based; details: TDE = time-dependent effect
How it was run: (§2)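 Fully differentiated L6 myotubes preincubated 24 h in αMEM with 2% FCS and 23.0 mmol/L D-glucose, then 4 h serum-free with 0.5% BSA. Compound or DMSO vehicle given for the indicated times or concentrations. Uptake read after 5 min at room temperature in PBS pH 7.4 with 0.1 mmol/L dGlc and 1.3 μCi/mL [3H]dGlc, by scintillation of SDS lysates. Zero-time basal rate set as 100%; n=6.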

[3] = target: 5'-AMP-activated protein kinase catalytic subunit alpha-2 (Rattus norvegicus) (UniProt Q09137); assay: (§3) Activation of AMPK in rat L6 cells assessed as increase of [3H]dGlc uptake after 5 hrs; type: cell-based; how it was run: as §2
[4] = target: 5'-AMP-activated protein kinase catalytic subunit alpha-2 (Rattus norvegicus) (UniProt Q09137); assay: Activation of AMPK in rat L6 cells assessed as increase of [3H]dGlc uptake at 100 uM after 24 hrs; type: cell-based; how it was run: as §2
[5] = target: 5'-AMP-activated protein kinase catalytic subunit alpha-2 (Rattus norvegicus) (UniProt Q09137); assay: Activation of AMPK in rat L6 cells assessed as increase of [3H]dGlc uptake at 100 uM after 5 hrs in absence of insulin; type: cell-based; how it was run: as §2
L6 [6] = assay: Activation of AMPKalpha in rat L6 cells assessed as phosphorylation at Thr172 at 100 uM after 24 hrs by Western blot analysis; type: cell-based; how it was run: as §1
[7] = target: 5'-AMP-activated protein kinase catalytic subunit alpha-2 (Rattus norvegicus, UniProt Q09137); assay: as §3; type: cell-based; how it was run: as §2
[8] = target: 5'-AMP-activated protein kinase catalytic subunit alpha-2 (Rattus norvegicus) (UniProt Q09137); assay: Activation of AMPK in rat L6 cells assessed as increase of [3H]dGlc uptake at 5 uM after 5 hrs relative to control; type: cell-based; how it was run: as §2
[9] = target: 5'-AMP-activated protein kinase catalytic subunit alpha-2 (Homo sapiens) (UniProt P54646); assay: Activation of human recombinant AMPK at 20 uM after 30 mins relative to control
How it was run: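 Recombinant human full-length AMPK assayed with a commercial luminescent kit. Compound at 20 μM or DMSO vehicle (1% v/v) added to the reaction mix for 30 min at ambient temperature. Activity read by luminometer against a calibration curve; basal activity with DMSO set as 100%.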

[10] = target: 5'-AMP-activated protein kinase catalytic subunit alpha-2 (Rattus norvegicus) (UniProt Q09137); assay: Activation of AMPK in rat L6 cells assessed as increase of [3H]dGlc uptake at 150 uM after 5 hrs relative to control; type: cell-based; how it was run: as §2
L6 [11] = assay: Activation of AMPKalpha in rat L6 cells assessed as phosphorylation at Thr172 at 150 uM after 40 mins to 5 hrs by Western blot analysis; type: cell-based; how it was run: as §1
L6 [12] = assay: Effect on […] level in rat L6 cells at 3.5 mmol/L after 20 mins in presence of HCGM (reference value: 23 mmol/L); type: ADME, cell-based; details: l6, 20 min, 3500 µM
How it was run: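 Fully differentiated L6 myotubes preconditioned in medium with 23.0 mmol/L D-glucose, then exposed 20 min. Cells washed in cold 0.15 M Tris-HCl pH 7.75, extracted with ice-cold 0.5% TCA, diluted in Tris-HCl and spun 12,000 rpm, 30 min, 4 °C. Supernatant ATP measured by colorimetric kit, expressed per mg protein. Mean ± SEM; two-tailed t test against untreated 23.0 mmol/L glucose cells.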

L6 [13] = assay: Effect on ATP/AMP ratio in rat L6 cells at >100 uM; type: ADME, cell-based
L6 [14] = assay: Activation of AMPKalpha in rat L6 cells assessed as phosphorylation at Thr172 at 100 uM after 40 mins by Western blot analysis; type: cell-based; how it was run: as §1
[15] = target: 5'-AMP-activated protein kinase catalytic subunit alpha-2 (Rattus norvegicus) (UniProt Q09137); assay: Activation of AMPK in rat L6 cells assessed as increase of [3H]dGlc uptake at 100 uM after 10 to 40 hrs; type: cell-based; how it was run: as §2
[16] = Lipophilicity, log P of the compound; type: physicochemical; details: octanol/water
[17] = target: 5'-AMP-activated protein kinase catalytic subunit alpha-2 (Rattus norvegicus) (UniProt Q09137); assay: Activation of AMPK in rat L6 cells assessed as increase of [3H]dGlc uptake at > 0.5 mmol/L after 5 hrs; type: cell-based
[18] = target: 5'-AMP-activated protein kinase catalytic subunit alpha-2 (Rattus norvegicus) (UniProt Q09137); assay: Activation of AMPK in rat L6 cells assessed as phosphorylation at Thr172 at > 0.5 mmol/L after 5 hrs by Western blot analysis; type: cell-based
L6 [19] = assay: Activation of AMPKalpha in rat L6 cells assessed as phosphorylation at Thr172 at 100 uM after 60 mins by Western blot analysis; type: cell-based; how it was run: as §1
[20] = target: 5'-AMP-activated protein kinase catalytic subunit alpha-2 (Rattus norvegicus) (UniProt Q09137); assay: Activation of AMPK in rat L6 cells assessed as increase of [3H]dGlc uptake at 50 uM after 5 hrs relative to control; type: cell-based; how it was run: as §2

Sequence of 5'-AMP-activated protein kinase catalytic subunit alpha-2 (Q09137 whole entry): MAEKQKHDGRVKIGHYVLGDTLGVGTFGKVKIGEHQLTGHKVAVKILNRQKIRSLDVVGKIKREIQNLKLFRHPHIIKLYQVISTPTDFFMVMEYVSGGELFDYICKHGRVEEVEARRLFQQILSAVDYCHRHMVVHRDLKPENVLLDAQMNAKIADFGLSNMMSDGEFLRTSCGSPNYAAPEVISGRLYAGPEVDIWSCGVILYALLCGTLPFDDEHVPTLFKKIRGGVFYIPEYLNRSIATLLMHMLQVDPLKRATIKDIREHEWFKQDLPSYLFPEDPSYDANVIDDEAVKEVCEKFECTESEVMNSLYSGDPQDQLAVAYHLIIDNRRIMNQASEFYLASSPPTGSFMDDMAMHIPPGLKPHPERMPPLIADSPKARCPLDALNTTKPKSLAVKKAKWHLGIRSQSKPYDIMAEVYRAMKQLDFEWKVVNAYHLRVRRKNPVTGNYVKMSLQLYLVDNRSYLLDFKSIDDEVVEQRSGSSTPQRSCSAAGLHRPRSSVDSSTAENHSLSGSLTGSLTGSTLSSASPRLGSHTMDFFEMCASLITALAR
Sequence of 5'-AMP-activated protein kinase catalytic subunit alpha-2 (Rattus norvegicus) (Q09137 whole entry): as above
Sequence of 5'-AMP-activated protein kinase catalytic subunit alpha-2 (Homo sapiens) (P54646 whole entry, looked up): as the sequence (Q09137 whole entry) above, with V114M, Q150H, I241V, T348S, M355S, V502F, S505T, N509S, A528V, A549T counted along it

CCCNC(=O)CSc1nc2ccc(OCC)cc2s1
Activity (L6 [1]): Active
Activity [2]: tde
Activity [3]: Dose-dependent effect

Oc1nc2ccc(Br)cc2s1
Activity [4]: Active
Activity [5]: Active
Activity (L6 [6]): Active
EC50 [7]: 72.9 µM

Cc1cc(-c2ccc(/C=C3/S/C(=N\c4ccc(Cl)c(C(=O)O)c4)NC3=O)o2)c([N+](=O)[O-])cc1C
Activity [2]: tde
fold change (FC) [8]: 1.4
Activity [3]: Dose-dependent effect
fold change (FC) [9]: 2.04

CCOc1ccc2nc(SSc3nc4ccc(OCC)cc4s3)sc2c1
Activity [10]: 189%
Activity (L6 [11]): Active

O=[N+]([O-])c1ccc(O)c([N+](=O)[O-])c1 [2,4-DINITROPHENOL]
Activity (L6 [12]): 0.42 mmol/mg

CCC1SC(N)=NC1=O (centres undefined)
Activity (L6 [13]): Toxic
Activity (L6 [1]): inactive
Activity (L6 [14]): Active
EC50 [7]: 61.5 µM
Activity [15]: inactive

Oc1ccc2nc(S)sc2c1
logP [16]: 1.96

NC1=NC(=O)/C(=C\C=C\c2ccc([N+](=O)[O-])o2)S1
Activity [17]: Active
Activity [18]: Active

CCOc1ccc2nc(SCCC(=O)O)sc2c1
Activity (L6 [19]): Active
fold change (FC) [20]: 1.8

CCOc1ccc2nc(S)sc2c1
logP [16]: 3.17
Activity [4]: Active
Activity [5]: Active
Activity (L6 [6]): Active
EC50 [7]: 76.1 µM
